pIC50: −log10 of the molar value.
Test system: YT
Assay: Cytotoxicity against human YT cells assessed as dead cells at 1 uM after 24 hrs
Format: functional
Settings: not given
In short: (§1)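 Dienones added as DMSO solutions to cells in RPMI medium and incubated 24 h at 37°C. Cytotoxicity was scored as cell-membrane disruption by propidium iodide staining and expressed as percentage of dead cells, averaged over three independent experiments.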
For `O=C1/C(=C\c2ccccc2)CN(CCCN2C/C(=C\c3ccccc3)C(=O)/C(=C/c3ccccc3)C2)C/C1=C\c1ccccc1`, the Activity was 6.6%.

Test system: HL-60(TB)
Assay: Antileukemic activity against human HL-60(TB) cells assessed as inhibition of tumor growth after 24 hrs
Format: functional, cell-based
Settings: HL-60, 24 h
Compound `O=C1/C(=C\c2ccccc2)CN(CCCN2C/C(=C\c3ccccc3)C(=O)/C(=C/c3ccccc3)C2)C/C1=C\c1ccccc1` has a pIC50 of 6.60.

Test system: not listed separately
Assay: Cytotoxicity against human HuT-102 cells assessed as dead cells at 1 uM after 24 hrs
Format: functional
Settings: not given
In short: as §1
Compound `O=C1/C(=C\c2ccccc2)CN(CCCN2C/C(=C\c3ccccc3)C(=O)/C(=C/c3ccccc3)C2)C/C1=C\c1ccccc1` has an Activity of 10%.

Test system: SW-620
Assay: Cytotoxicity against human SW620 cells assessed as inhibition of tumor growth after 24 hrs
Format: functional, cell-based
Settings: SW-620, 24 h
`O=C1/C(=C\c2ccccc2)CN(CCCN2C/C(=C\c3ccccc3)C(=O)/C(=C/c3ccccc3)C2)C/C1=C\c1ccccc1` gave a pIC50 of 7.22.

Test system: not listed separately
Assay: Cytotoxicity against human HCT15 cells assessed as inhibition of tumor growth after 24 hrs
Format: functional, cell-based
Settings: HCT-15, 24 h
For `O=C1/C(=C\c2ccccc2)CN(CCCN2C/C(=C\c3ccccc3)C(=O)/C(=C/c3ccccc3)C2)C/C1=C\c1ccccc1`, the pIC50 was 6.70.

Test system: HeLa
Assay: Antiproliferative activity against human HeLa cells after 72 hrs by coulter counting analysis
Format: functional, cell-based
Settings: not given
In short: (§2)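 Cells exposed to a range of concentrations in RPMI 1640 at 37°C for 72 h. Surviving cells counted by Coulter counter. IC50 taken from concentration-response curves, mean ± SD of at least three independent experiments.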
`O=C1/C(=C\c2ccccc2)CN(CCCN2C/C(=C\c3ccccc3)C(=O)/C(=C/c3ccccc3)C2)C/C1=C\c1ccccc1` showed a pIC50 of 5.26.

Test system: not listed separately
Assay: Cytotoxicity against human SupT1 cells assessed as dead cells at 1 uM after 24 hrs
Format: functional, SUP-T1
Settings: not given
In short: as §1
With `O=C1/C(=C\c2ccccc2)CN(CCCN2C/C(=C\c3ccccc3)C(=O)/C(=C/c3ccccc3)C2)C/C1=C\c1ccccc1` the Activity was 21.2%.

Test system: CCRF-CEM
Assay: Antiproliferative activity against human CEM cells after 72 hrs by coulter counting analysis
Format: functional, cell-based
Settings: not given
In short: as §2
`O=C1/C(=C\c2ccccc2)CN(CCCN2C/C(=C\c3ccccc3)C(=O)/C(=C/c3ccccc3)C2)C/C1=C\c1ccccc1` gave a pIC50 of 5.60.

Test system: MCF7
Assay: Cytotoxicity against human MCF7 cells assessed as dead cells at 1 uM after 24 hrs
Format: functional
Settings: not given
In short: as §1
`O=C1/C(=C\c2ccccc2)CN(CCCN2C/C(=C\c3ccccc3)C(=O)/C(=C/c3ccccc3)C2)C/C1=C\c1ccccc1` showed an Activity of 43.5%.

Test system: BJAB
Assay: Cytotoxicity against human BJAB cells assessed as dead cells at 1 uM after 24 hrs
Format: functional
Settings: not given
In short: as §1
For `O=C1/C(=C\c2ccccc2)CN(CCCN2C/C(=C\c3ccccc3)C(=O)/C(=C/c3ccccc3)C2)C/C1=C\c1ccccc1`, the Activity was 39.4%.

Test system: not listed separately
Assay: Cytotoxicity against human NCI60 cells assessed as inhibition of tumor growth after 24 hrs
Format: functional, cell-based
Settings: NCI60, 24 h
In the case of `O=C1/C(=C\c2ccccc2)CN(CCCN2C/C(=C\c3ccccc3)C(=O)/C(=C/c3ccccc3)C2)C/C1=C\c1ccccc1`, the pIC50 was 6.72.

Test system: Raji
Assay: Cytotoxicity against human Raji cells assessed as dead cells at 1 uM after 24 hrs
Format: functional
Settings: not given
In short: as §1
In the case of `O=C1/C(=C\c2ccccc2)CN(CCCN2C/C(=C\c3ccccc3)C(=O)/C(=C/c3ccccc3)C2)C/C1=C\c1ccccc1`, the Activity was 31.9%.

Test system: not listed separately
Assay: Cytotoxicity against human MDA231 cells assessed as dead cells at 1 uM after 24 hrs
Format: functional, MDA-MB-231
Settings: not given
In short: as §1
Compound `O=C1/C(=C\c2ccccc2)CN(CCCN2C/C(=C\c3ccccc3)C(=O)/C(=C/c3ccccc3)C2)C/C1=C\c1ccccc1` has an Activity of 20.1%.

Test system: not listed separately
Assay: Cytotoxicity against human MCF10A cells assessed as dead cells at 1 uM after 24 hrs
Format: cell-based
Settings: mcf-10a
In short: (§3)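 Compounds added from DMSO solutions to cells in medium (RPMI; DMEM for Hs-27 fibroblasts) and incubated 24 h at 37°C. Membrane disruption scored by propidium iodide uptake. Result is percentage of dead cells, average of three independent experiments.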
Compound `O=C1/C(=C\c2ccccc2)CN(CCCN2C/C(=C\c3ccccc3)C(=O)/C(=C/c3ccccc3)C2)C/C1=C\c1ccccc1` has an Activity of 19.4%.

Test system: SR
Assay: Antileukemic activity against human SR cells assessed as inhibition of tumor growth after 24 hrs
Format: functional, cell-based
Settings: not given
With `O=C1/C(=C\c2ccccc2)CN(CCCN2C/C(=C\c3ccccc3)C(=O)/C(=C/c3ccccc3)C2)C/C1=C\c1ccccc1` the pIC50 was 7.40.

Test system: not listed separately
Assay: Antiproliferative activity against human Molt4/C8 cells after 72 hrs by coulter counting analysis
Format: functional, cell-based
Settings: MOLT-4, 72 h
In short: as §2
`O=C1/C(=C\c2ccccc2)CN(CCCN2C/C(=C\c3ccccc3)C(=O)/C(=C/c3ccccc3)C2)C/C1=C\c1ccccc1` gave a pIC50 of 5.84.

Test system: COLO 205
Assay: Cytotoxicity against human COLO205 cells assessed as inhibition of tumor growth after 24 hrs
Format: functional, cell-based
Settings: COLO 205, 24 h
Work on `O=C1/C(=C\c2ccccc2)CN(CCCN2C/C(=C\c3ccccc3)C(=O)/C(=C/c3ccccc3)C2)C/C1=C\c1ccccc1` yielded a pIC50 of 6.72.

Test system: not listed separately
Assay: Cytotoxicity against human MOLT3 cells assessed as dead cells at 1 uM after 24 hrs
Format: functional, MOLT-3
Settings: not given
In short: as §1
In the case of `O=C1/C(=C\c2ccccc2)CN(CCCN2C/C(=C\c3ccccc3)C(=O)/C(=C/c3ccccc3)C2)C/C1=C\c1ccccc1`, the Activity was 27.4%.

Test system: K562
Assay: Antileukemic activity against human K562 cells assessed as inhibition of tumor growth after 24 hrs
Format: functional, cell-based
Settings: K562, 24 h
`O=C1/C(=C\c2ccccc2)CN(CCCN2C/C(=C\c3ccccc3)C(=O)/C(=C/c3ccccc3)C2)C/C1=C\c1ccccc1` gave a pIC50 of 7.40.

Test system: not listed separately
Assay: Cytotoxicity against human NALM6 cells assessed as dead cells at 1 uM after 24 hrs
Format: functional, NALM-6
Settings: not given
In short: as §1
With `O=C1/C(=C\c2ccccc2)CN(CCCN2C/C(=C\c3ccccc3)C(=O)/C(=C/c3ccccc3)C2)C/C1=C\c1ccccc1` the Activity was 49.2%.

Test system: not listed separately
Assay: Antileukemic activity against human RPMI8226 cells assessed as inhibition of tumor growth after 24 hrs
Format: functional, cell-based
Settings: rpmi-8226
Compound `O=C1/C(=C\c2ccccc2)CN(CCCN2C/C(=C\c3ccccc3)C(=O)/C(=C/c3ccccc3)C2)C/C1=C\c1ccccc1` has a pIC50 of 7.40.

Test system: CCRF-CEM
Assay: Cytotoxicity against human CEM cells assessed as dead cells at 1 uM after 24 hrs
Format: functional
Settings: not given
In short: as §1
Work on `O=C1/C(=C\c2ccccc2)CN(CCCN2C/C(=C\c3ccccc3)C(=O)/C(=C/c3ccccc3)C2)C/C1=C\c1ccccc1` yielded an Activity of 64.5%.

Test system: not listed separately
Assay: Cytotoxicity against human 22Rvl cells assessed as dead cells at 1 uM after 24 hrs
Format: functional
Settings: not given
In short: as §1
Work on `O=C1/C(=C\c2ccccc2)CN(CCCN2C/C(=C\c3ccccc3)C(=O)/C(=C/c3ccccc3)C2)C/C1=C\c1ccccc1` yielded an Activity of 1.7%.

Test system: L1210
Assay: Antiproliferative activity against mouse L1210 cells after 72 hrs by coulter counting analysis
Format: functional, cell-based
Settings: L1210, 72 h
In the case of `O=C1/C(=C\c2ccccc2)CN(CCCN2C/C(=C\c3ccccc3)C(=O)/C(=C/c3ccccc3)C2)C/C1=C\c1ccccc1`, the pIC50 was 5.53.

Test system: Jurkat
Assay: Cytotoxicity against human Jurkat cells assessed as dead cells at 1 uM after 24 hrs
Format: functional
Settings: not given
In short: as §1
With `O=C1/C(=C\c2ccccc2)CN(CCCN2C/C(=C\c3ccccc3)C(=O)/C(=C/c3ccccc3)C2)C/C1=C\c1ccccc1` the Activity was 76.3%.

Test system: EL4
Assay: Cytotoxicity against mouse EL4 cells assessed as dead cells at 1 uM after 24 hrs
Format: functional
Settings: not given
In short: as §1
Compound `O=C1/C(=C\c2ccccc2)CN(CCCN2C/C(=C\c3ccccc3)C(=O)/C(=C/c3ccccc3)C2)C/C1=C\c1ccccc1` has an Activity of 65.3%.

Test system: KM12
Assay: Cytotoxicity against human KM12 cells assessed as inhibition of tumor growth after 24 hrs
Format: functional, cell-based
Settings: KM12, 24 h
`O=C1/C(=C\c2ccccc2)CN(CCCN2C/C(=C\c3ccccc3)C(=O)/C(=C/c3ccccc3)C2)C/C1=C\c1ccccc1` showed a pIC50 of 6.80.

Test system: HS27
Assay: Cytotoxicity against human HS27 cells assessed as dead cells at 1 uM after 24 hrs
Format: cell-based
Settings: hs27, 24 h
In short: as §3
With `O=C1/C(=C\c2ccccc2)CN(CCCN2C/C(=C\c3ccccc3)C(=O)/C(=C/c3ccccc3)C2)C/C1=C\c1ccccc1` the Activity was 2.9%.

Test system: Ramos
Assay: Cytotoxicity against human Ramos cells assessed as dead cells at 1 uM after 24 hrs
Format: functional
Settings: not given
In short: as §1
Work on `O=C1/C(=C\c2ccccc2)CN(CCCN2C/C(=C\c3ccccc3)C(=O)/C(=C/c3ccccc3)C2)C/C1=C\c1ccccc1` yielded an Activity of 82.1%.

Test system: LAPC4
Assay: Cytotoxicity against human LAPC4 cells assessed as dead cells at 1 uM after 24 hrs
Format: functional
Settings: not given
In short: as §1
In the case of `O=C1/C(=C\c2ccccc2)CN(CCCN2C/C(=C\c3ccccc3)C(=O)/C(=C/c3ccccc3)C2)C/C1=C\c1ccccc1`, the Activity was 5.7%.

Test system: HCC70
Assay: Cytotoxicity against human HCC70 cells assessed as dead cells at 1 uM after 24 hrs
Format: functional
Settings: not given
In short: as §1
Work on `O=C1/C(=C\c2ccccc2)CN(CCCN2C/C(=C\c3ccccc3)C(=O)/C(=C/c3ccccc3)C2)C/C1=C\c1ccccc1` yielded an Activity of 4.3%.

Test system: HCC 2998
Assay: Cytotoxicity against human HCC2998 cells assessed as inhibition of tumor growth after 24 hrs
Format: functional, cell-based
Settings: HCC 2998, 24 h
In the case of `O=C1/C(=C\c2ccccc2)CN(CCCN2C/C(=C\c3ccccc3)C(=O)/C(=C/c3ccccc3)C2)C/C1=C\c1ccccc1`, the pIC50 was 6.74.
